{"source": "paper PMC5715471", "about": "(ACS chemical neuroscience, 2017)", "key": {"σ2R/Tmem97": {"biological_target": "T1, σ2R/Tmem97 (Rattus norvegicus, UniProt Q5U3Y7)", "T1 sequence (Q5U3Y7 1-176)": "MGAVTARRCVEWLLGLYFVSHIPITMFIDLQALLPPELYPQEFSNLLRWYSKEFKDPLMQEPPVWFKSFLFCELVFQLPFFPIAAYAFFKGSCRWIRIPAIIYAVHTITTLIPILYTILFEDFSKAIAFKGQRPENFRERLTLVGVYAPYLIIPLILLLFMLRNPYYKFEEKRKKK", "test": "Sigma 2 receptor competition binding with [3H]-ditolylguanidine", "conditions": "σ2R from rat PC12 cells"}, "[1]": {"tested_on": "mouse spared nerve injury (SNI) model", "test": "Mechanical sensitivity", "type": "in vivo", "in_short": "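Male C57Bl6/J mice with SNI (peroneal and tibial sciatic branches cut, sural spared), confirmed hypersensitive 2 weeks post-surgery and screened 21–60 days after SNI. Single intrathecal 10 μg in 5 μL saline (DMSO <5%, vehicle DMSO-matched). Blinded hindpaw von Frey, modified up–down, at set times. n = 4–11. Mean ± SEM; two-way ANOVA with Bonferroni. Repeat injections ≥14 days apart.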"}, "SNI mice": {"tested_on": "SNI mice", "test": "Rotorod test of motor performance", "type": "in vivo, mouse", "conditions": "IV 10 mg/kg, 48 h after injection, third trial", "in_short": "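SNI mice given IV vehicle or test compound 10 mg/kg in sterile saline, tested 48 h later. Automated rotorod accelerating to 40 rpm over 200 s. Two training runs; latency to fall recorded on third trial. n = 6 per group; two-tailed t test.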"}, "5HT1A": {"biological_target": "5HT1A (Homo sapiens, UniProt P08908)", "sequence (P08908 whole entry)": "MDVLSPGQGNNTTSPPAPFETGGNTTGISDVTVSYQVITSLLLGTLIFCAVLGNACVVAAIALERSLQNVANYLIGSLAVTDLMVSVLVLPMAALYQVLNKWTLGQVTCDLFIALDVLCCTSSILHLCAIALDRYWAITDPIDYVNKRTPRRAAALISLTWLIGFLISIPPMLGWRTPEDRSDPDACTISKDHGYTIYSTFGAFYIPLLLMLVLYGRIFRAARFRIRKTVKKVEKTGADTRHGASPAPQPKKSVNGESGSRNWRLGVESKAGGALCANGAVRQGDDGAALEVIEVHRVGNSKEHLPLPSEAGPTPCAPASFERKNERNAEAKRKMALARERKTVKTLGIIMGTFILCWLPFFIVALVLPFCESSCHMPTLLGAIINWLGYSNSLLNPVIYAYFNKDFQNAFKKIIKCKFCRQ", "test": "PDSP radioligand binding, 5HT1A", "conditions": "10 μM"}, "5HT1B": {"biological_target": "5HT1B (Homo sapiens, UniProt P28222)", "test": "PDSP radioligand binding, 5HT1B", "conditions": "10 μM"}, "5HT1D": {"biological_target": "5HT1D (Homo sapiens, UniProt P28221)", "sequence (P28221 whole entry)": "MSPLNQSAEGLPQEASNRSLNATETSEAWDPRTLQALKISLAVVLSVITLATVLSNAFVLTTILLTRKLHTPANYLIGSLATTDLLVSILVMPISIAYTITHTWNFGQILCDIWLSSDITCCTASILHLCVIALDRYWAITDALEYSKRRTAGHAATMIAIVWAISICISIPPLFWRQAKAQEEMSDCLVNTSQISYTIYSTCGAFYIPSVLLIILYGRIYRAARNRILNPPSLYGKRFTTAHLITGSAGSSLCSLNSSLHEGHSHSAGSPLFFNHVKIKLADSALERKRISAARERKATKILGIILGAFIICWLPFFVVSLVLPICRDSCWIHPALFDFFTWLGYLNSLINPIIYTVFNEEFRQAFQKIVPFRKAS", "test": "PDSP radioligand binding, 5HT1D", "conditions": "10 μM"}, "5HT2A": {"biological_target": "5HT2A (Homo sapiens, UniProt P28223)", "test": "PDSP radioligand binding, 5HT2A", "conditions": "10 μM"}, "5HT5a": {"biological_target": "5HT5a (Homo sapiens, UniProt P47898)", "test": "PDSP radioligand binding, 5HT5a", "conditions": "10 μM"}, "5HT7": {"biological_target": "5HT7 (Homo sapiens, UniProt P34969)", "test": "PDSP radioligand binding, 5HT7", "conditions": "10 μM"}, "A2B2": {"biological_target": "A2B2 (Rattus norvegicus, UniProt P12389+P12390)", "test": "PDSP radioligand binding, A2B2", "conditions": "10 μM"}, "A2B4": {"biological_target": "A2B4 (Rattus norvegicus, UniProt P12389+P12392)", "test": "PDSP radioligand binding, A2B4", "conditions": "10 μM"}, "A3B2": {"biological_target": "A3B2 (Rattus norvegicus, UniProt P04757+P12390)", "test": "PDSP radioligand binding, A3B2", "conditions": "10 μM"}, "A3B4": {"biological_target": "A3B4 (Rattus norvegicus, UniProt P04757+P12392)", "test": "PDSP radioligand binding, A3B4", "conditions": "10 μM"}, "A4B2 [2]": {"biological_target": "T2, A4B2 (Rattus norvegicus, UniProt P09483+P12390)", "T2 sequence (P09483 31-630)": "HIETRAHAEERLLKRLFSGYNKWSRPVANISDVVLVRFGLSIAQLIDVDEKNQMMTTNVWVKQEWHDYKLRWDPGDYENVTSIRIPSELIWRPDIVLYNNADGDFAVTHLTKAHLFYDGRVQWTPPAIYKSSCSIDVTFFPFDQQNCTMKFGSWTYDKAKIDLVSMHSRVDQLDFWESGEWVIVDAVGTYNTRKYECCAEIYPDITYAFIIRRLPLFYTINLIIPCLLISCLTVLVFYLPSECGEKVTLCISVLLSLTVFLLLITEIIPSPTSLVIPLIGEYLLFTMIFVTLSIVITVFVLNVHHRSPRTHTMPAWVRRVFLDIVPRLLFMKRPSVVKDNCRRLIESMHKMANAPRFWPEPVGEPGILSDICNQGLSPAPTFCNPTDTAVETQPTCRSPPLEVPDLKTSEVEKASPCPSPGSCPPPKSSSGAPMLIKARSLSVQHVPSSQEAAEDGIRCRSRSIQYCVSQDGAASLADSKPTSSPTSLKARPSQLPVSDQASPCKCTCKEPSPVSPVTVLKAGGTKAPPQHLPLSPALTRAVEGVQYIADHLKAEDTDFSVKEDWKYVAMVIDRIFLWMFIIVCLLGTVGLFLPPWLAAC", "T2 sequence (P12390 25-500)": "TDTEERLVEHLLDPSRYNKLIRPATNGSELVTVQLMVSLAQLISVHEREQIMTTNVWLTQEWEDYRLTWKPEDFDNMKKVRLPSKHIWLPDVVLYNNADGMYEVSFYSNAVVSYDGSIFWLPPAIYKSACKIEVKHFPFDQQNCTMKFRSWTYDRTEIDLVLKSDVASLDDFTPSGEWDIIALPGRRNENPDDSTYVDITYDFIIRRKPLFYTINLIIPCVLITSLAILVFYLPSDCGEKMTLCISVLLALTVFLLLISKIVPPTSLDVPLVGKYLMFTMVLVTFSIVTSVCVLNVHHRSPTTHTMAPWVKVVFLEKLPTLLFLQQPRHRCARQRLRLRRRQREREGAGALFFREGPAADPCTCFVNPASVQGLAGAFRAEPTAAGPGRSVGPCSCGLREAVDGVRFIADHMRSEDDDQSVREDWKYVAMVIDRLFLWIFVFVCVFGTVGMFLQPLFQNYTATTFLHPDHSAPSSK", "test": "PDSP radioligand binding, A4B2", "conditions": "10 μM"}, "A4B2 [3]": {"biological_target": "T2, A4B2", "test": "PDSP radioligand binding, A4B2 sourced from rodent brain", "conditions": "10 μM"}, "A7": {"tested_on": "A7", "test": "PDSP radioligand binding, A7", "conditions": "10 μM"}, "Alpha1a": {"biological_target": "Alpha1a (Homo sapiens, UniProt P35348)", "test": "PDSP radioligand binding, Alpha1a", "conditions": "10 μM"}, "Alpha2a": {"biological_target": "Alpha2a (Homo sapiens, UniProt P08913)", "test": "PDSP radioligand binding, Alpha2a", "conditions": "10 μM"}, "Alpha2b": {"biological_target": "Alpha2b (Homo sapiens, UniProt P18089)", "sequence (P18089 whole entry)": "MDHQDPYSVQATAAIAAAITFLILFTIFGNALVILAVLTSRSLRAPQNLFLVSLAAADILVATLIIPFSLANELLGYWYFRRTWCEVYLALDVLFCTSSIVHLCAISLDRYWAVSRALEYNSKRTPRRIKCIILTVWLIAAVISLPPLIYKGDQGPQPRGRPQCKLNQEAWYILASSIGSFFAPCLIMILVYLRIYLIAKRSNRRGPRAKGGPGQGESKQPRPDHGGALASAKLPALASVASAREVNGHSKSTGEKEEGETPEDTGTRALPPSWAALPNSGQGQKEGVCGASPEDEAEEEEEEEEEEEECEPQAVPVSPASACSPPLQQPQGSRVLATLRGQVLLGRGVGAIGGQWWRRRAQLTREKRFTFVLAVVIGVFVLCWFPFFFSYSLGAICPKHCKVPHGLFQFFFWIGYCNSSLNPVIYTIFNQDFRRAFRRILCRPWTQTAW", "test": "PDSP radioligand binding, Alpha2b", "conditions": "10 μM"}, "Alpha1c": {"tested_on": "Alpha1c", "test": "PDSP radioligand binding, Alpha1c", "conditions": "10 μM"}, "AMPA": {"biological_target": "AMPA", "test": "PDSP radioligand binding, AMPA"}, "Beta1": {"biological_target": "Beta1 (Homo sapiens, UniProt P08588)", "sequence (P08588 whole entry)": "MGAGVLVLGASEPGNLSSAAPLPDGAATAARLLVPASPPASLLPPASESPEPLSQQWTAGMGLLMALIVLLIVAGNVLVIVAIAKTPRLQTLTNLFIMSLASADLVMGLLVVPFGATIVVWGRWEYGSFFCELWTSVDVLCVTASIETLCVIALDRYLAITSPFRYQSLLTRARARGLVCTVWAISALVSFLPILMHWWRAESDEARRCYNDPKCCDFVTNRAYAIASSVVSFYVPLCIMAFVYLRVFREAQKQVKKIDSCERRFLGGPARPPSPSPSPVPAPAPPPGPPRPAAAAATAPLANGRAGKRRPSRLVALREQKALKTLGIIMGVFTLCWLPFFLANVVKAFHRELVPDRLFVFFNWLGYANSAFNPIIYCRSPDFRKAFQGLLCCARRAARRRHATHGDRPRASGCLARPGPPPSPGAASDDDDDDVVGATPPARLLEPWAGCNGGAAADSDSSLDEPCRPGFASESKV", "test": "PDSP radioligand binding, Beta1", "conditions": "10 μM"}, "Beta3": {"biological_target": "Beta3 (Homo sapiens, UniProt P13945)", "test": "PDSP radioligand binding, Beta3", "conditions": "10 μM"}, "calcium channel": {"biological_target": "calcium channel", "test": "PDSP radioligand binding, calcium channel"}, "D1": {"biological_target": "D1 (Homo sapiens, UniProt P21728)", "sequence (P21728 whole entry)": "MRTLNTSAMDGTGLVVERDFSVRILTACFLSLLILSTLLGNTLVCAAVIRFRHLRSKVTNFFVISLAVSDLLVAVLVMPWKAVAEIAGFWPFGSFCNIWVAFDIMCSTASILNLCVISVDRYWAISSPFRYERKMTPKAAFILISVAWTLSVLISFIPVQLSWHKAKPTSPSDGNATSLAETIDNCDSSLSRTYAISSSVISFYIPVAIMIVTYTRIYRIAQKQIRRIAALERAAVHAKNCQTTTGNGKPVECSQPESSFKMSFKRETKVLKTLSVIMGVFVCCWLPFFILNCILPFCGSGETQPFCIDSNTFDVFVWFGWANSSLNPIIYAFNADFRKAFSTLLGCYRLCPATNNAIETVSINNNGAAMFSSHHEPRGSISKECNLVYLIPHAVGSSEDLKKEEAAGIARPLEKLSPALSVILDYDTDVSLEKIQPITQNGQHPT", "test": "PDSP radioligand binding, D1", "conditions": "10 μM"}, "D2": {"biological_target": "D2 (Homo sapiens, UniProt P14416)", "test": "PDSP radioligand binding, D2", "conditions": "10 μM"}, "D3": {"biological_target": "D3 (Homo sapiens, UniProt P35462)", "sequence (P35462 whole entry)": "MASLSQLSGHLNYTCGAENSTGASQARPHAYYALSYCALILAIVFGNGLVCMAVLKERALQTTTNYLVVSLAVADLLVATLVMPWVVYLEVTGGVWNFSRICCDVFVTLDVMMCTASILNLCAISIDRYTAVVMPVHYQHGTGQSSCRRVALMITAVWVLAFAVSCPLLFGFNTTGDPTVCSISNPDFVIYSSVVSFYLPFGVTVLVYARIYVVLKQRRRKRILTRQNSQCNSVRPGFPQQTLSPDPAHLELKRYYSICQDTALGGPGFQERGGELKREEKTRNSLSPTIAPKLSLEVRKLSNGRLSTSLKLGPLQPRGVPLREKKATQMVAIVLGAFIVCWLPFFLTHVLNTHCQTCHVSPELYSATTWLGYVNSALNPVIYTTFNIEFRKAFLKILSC", "test": "PDSP radioligand binding, D3", "conditions": "10 μM"}, "D5": {"biological_target": "D5 (Homo sapiens, UniProt P21918)", "test": "PDSP radioligand binding, D5", "conditions": "10 μM"}, "GabaA": {"tested_on": "GabaA", "test": "PDSP radioligand binding, GabaA", "conditions": "10 μM"}, "H1": {"biological_target": "H1 (Homo sapiens, UniProt P35367)", "test": "PDSP radioligand binding, H1", "conditions": "10 μM"}, "H3": {"biological_target": "H3 (Homo sapiens, UniProt Q9Y5N1)", "sequence (Q9Y5N1 whole entry)": "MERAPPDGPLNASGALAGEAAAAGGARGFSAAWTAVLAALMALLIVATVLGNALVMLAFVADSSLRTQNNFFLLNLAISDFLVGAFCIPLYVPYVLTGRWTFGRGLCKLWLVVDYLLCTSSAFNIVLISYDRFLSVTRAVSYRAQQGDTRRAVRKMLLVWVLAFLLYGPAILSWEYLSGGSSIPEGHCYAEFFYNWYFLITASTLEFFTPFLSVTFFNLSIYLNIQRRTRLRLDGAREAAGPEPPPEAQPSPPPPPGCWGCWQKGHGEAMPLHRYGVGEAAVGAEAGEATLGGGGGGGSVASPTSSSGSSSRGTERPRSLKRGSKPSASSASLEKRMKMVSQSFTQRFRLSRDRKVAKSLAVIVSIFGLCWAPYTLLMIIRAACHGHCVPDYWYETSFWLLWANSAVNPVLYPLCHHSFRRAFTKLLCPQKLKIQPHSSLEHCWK", "test": "PDSP radioligand binding, H3", "conditions": "10 μM"}, "M1": {"biological_target": "M1 (Homo sapiens, UniProt P11229)", "test": "PDSP radioligand binding, M1", "conditions": "10 μM"}, "M2": {"biological_target": "M2 (Homo sapiens, UniProt P08172)", "test": "PDSP radioligand binding, M2", "conditions": "10 μM"}, "M3": {"biological_target": "M3 (Homo sapiens, UniProt P20309)", "test": "PDSP radioligand binding, M3", "conditions": "10 μM"}, "M5": {"biological_target": "M5 (Homo sapiens, UniProt P08912)", "test": "PDSP radioligand binding, M5", "conditions": "10 μM"}, "MOR": {"biological_target": "MOR (Homo sapiens, UniProt P35372)", "test": "PDSP radioligand binding, MOR", "conditions": "10 μM"}, "NMDA": {"biological_target": "NMDA", "test": "PDSP radioligand binding, NMDA"}, "PBR": {"biological_target": "PBR (Rattus norvegicus, UniProt P16257)", "sequence (P16257 whole entry)": "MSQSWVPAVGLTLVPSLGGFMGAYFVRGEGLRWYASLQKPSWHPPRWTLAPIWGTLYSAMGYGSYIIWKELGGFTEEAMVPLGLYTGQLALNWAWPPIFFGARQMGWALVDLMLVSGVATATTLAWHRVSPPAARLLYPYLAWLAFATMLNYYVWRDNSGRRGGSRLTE", "test": "PDSP radioligand binding, PBR", "conditions": "10 μM"}, "SERT": {"biological_target": "SERT (Homo sapiens, UniProt P31645)", "sequence (P31645 whole entry)": "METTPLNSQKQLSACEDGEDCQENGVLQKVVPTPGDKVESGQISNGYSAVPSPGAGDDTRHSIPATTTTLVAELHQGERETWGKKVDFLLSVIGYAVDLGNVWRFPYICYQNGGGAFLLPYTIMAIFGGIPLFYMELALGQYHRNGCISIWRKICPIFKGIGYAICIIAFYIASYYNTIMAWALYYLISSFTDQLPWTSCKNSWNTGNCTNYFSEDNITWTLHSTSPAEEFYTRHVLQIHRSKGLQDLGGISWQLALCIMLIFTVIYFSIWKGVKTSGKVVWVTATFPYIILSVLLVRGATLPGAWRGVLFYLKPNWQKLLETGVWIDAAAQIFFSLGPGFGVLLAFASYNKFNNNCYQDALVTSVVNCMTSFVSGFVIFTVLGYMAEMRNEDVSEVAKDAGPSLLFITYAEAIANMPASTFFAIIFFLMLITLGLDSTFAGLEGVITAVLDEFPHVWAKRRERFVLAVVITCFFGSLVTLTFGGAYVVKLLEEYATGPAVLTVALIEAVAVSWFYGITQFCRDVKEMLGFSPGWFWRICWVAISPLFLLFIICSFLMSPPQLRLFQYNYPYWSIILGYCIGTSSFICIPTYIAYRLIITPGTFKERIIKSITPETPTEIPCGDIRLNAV", "test": "PDSP radioligand binding, SERT", "conditions": "10 μM"}, "V1B": {"biological_target": "V1B (Homo sapiens, UniProt P47901)", "test": "PDSP radioligand binding, V1B"}, "V2": {"biological_target": "V2 (Homo sapiens, UniProt P30518)", "test": "PDSP radioligand binding, V2"}}, "data": [{"smiles": "OCCCN1CCCC2CC1c1cc(-c3ccc(C(F)(F)F)cc3)ccc12", "note": "(racemic) [UKH-1114, (±)-9-(4-(Trifluoromethyl)phenyl)-3,4,5,6-tetrahydro-1,6-methanobenzo[c]azocin-2(1H)-yl)propan-1-ol]", "values": [{"measurement": "affinity at σ2R/Tmem97 (in words)", "setting": "σ2R/Tmem97", "result": "high affinity"}, {"measurement": "time of peak relief of mechanical hypersensitivity after dosing", "setting": "[1]; IT", "result": 48, "unit": "h"}, {"measurement": "effect on SNI-induced mechanical hypersensitivity", "setting": "[1]; single IT injection, 10 μg, vs vehicle", "result": "significant antimechanical hypersensitivity effects at either 24 or 48 h"}, {"measurement": "effect on motor performance (latency to fall, rotorod)", "setting": "SNI mice", "result": "no effect"}, {"measurement": "inhibition of radioligand binding (Ki column, footnote a)", "setting": "5HT1A", "result": "^a (<50% inhibition of radioligand binding at 10 μM)"}, {"measurement": "inhibition of radioligand binding (Ki column, footnote a)", "setting": "5HT1B", "result": "^a (<50% inhibition of radioligand binding at 10 μM)"}, {"measurement": "inhibition of radioligand binding (Ki column, footnote a)", "setting": "5HT1D", "result": "^a (<50% inhibition of radioligand binding at 10 μM)"}, {"measurement": "inhibition of radioligand binding (Ki column, footnote a)", "setting": "5HT2A", "result": "^a (<50% inhibition of radioligand binding at 10 μM)"}, {"measurement": "inhibition of radioligand binding (Ki column, footnote a)", "setting": "5HT5a", "result": "^a (<50% inhibition of radioligand binding at 10 μM)"}, {"measurement": "inhibition of radioligand binding (Ki column, footnote a)", "setting": "5HT7", "result": "^a (<50% inhibition of radioligand binding at 10 μM)"}, {"measurement": "inhibition of radioligand binding (Ki column, footnote a)", "setting": "A2B2", "result": "^a (<50% inhibition of radioligand binding at 10 μM)"}, {"measurement": "inhibition of radioligand binding (Ki column, footnote a)", "setting": "A2B4", "result": "^a (<50% inhibition of radioligand binding at 10 μM)"}, {"measurement": "inhibition of radioligand binding (Ki column, footnote a)", "setting": "A3B2", "result": "^a (<50% inhibition of radioligand binding at 10 μM)"}, {"measurement": "inhibition of radioligand binding (Ki column, footnote a)", "setting": "A3B4", "result": "^a (<50% inhibition of radioligand binding at 10 μM)"}, {"measurement": "inhibition of radioligand binding (Ki column, footnote a)", "setting": "A4B2 [2]", "result": "^a (<50% inhibition of radioligand binding at 10 μM)"}, {"measurement": "inhibition of radioligand binding (Ki column, footnote a)", "setting": "A4B2 [3]", "result": "^a (<50% inhibition of radioligand binding at 10 μM)"}, {"measurement": "inhibition of radioligand binding (Ki column, footnote a)", "setting": "A7", "result": "^a (<50% inhibition of radioligand binding at 10 μM)"}, {"measurement": "inhibition of radioligand binding (Ki column, footnote a)", "setting": "Alpha1a", "result": "^a (<50% inhibition of radioligand binding at 10 μM)"}, {"measurement": "inhibition of radioligand binding (Ki column, footnote a)", "setting": "Alpha2a", "result": "^a (<50% inhibition of radioligand binding at 10 μM)"}, {"measurement": "inhibition of radioligand binding (Ki column, footnote a)", "setting": "Alpha2b", "result": "^a (<50% inhibition of radioligand binding at 10 μM)"}, {"measurement": "inhibition of radioligand binding (Ki column, footnote a)", "setting": "Alpha1c", "result": "^a (<50% inhibition of radioligand binding at 10 μM)"}, {"measurement": "Ki", "setting": "AMPA", "result": "> 10", "unit": "µM"}, {"measurement": "inhibition of radioligand binding (Ki column, footnote a)", "setting": "Beta1", "result": "^a (<50% inhibition of radioligand binding at 10 μM)"}, {"measurement": "inhibition of radioligand binding (Ki column, footnote a)", "setting": "Beta3", "result": "^a (<50% inhibition of radioligand binding at 10 μM)"}, {"measurement": "Ki", "setting": "calcium channel", "result": "> 10", "unit": "µM"}, {"measurement": "inhibition of radioligand binding (Ki column, footnote a)", "setting": "D1", "result": "^a (<50% inhibition of radioligand binding at 10 μM)"}, {"measurement": "inhibition of radioligand binding (Ki column, footnote a)", "setting": "D2", "result": "^a (<50% inhibition of radioligand binding at 10 μM)"}, {"measurement": "inhibition of radioligand binding (Ki column, footnote a)", "setting": "D3", "result": "^a (<50% inhibition of radioligand binding at 10 μM)"}, {"measurement": "inhibition of radioligand binding (Ki column, footnote a)", "setting": "D5", "result": "^a (<50% inhibition of radioligand binding at 10 μM)"}, {"measurement": "inhibition of radioligand binding (Ki column, footnote a)", "setting": "GabaA", "result": "^a (<50% inhibition of radioligand binding at 10 μM)"}, {"measurement": "inhibition of radioligand binding (Ki column, footnote a)", "setting": "H1", "result": "^a (<50% inhibition of radioligand binding at 10 μM)"}, {"measurement": "inhibition of radioligand binding (Ki column, footnote a)", "setting": "H3", "result": "^a (<50% inhibition of radioligand binding at 10 μM)"}, {"measurement": "inhibition of radioligand binding (Ki column, footnote a)", "setting": "M1", "result": "^a (<50% inhibition of radioligand binding at 10 μM)"}, {"measurement": "inhibition of radioligand binding (Ki column, footnote a)", "setting": "M2", "result": "^a (<50% inhibition of radioligand binding at 10 μM)"}, {"measurement": "inhibition of radioligand binding (Ki column, footnote a)", "setting": "M3", "result": "^a (<50% inhibition of radioligand binding at 10 μM)"}, {"measurement": "inhibition of radioligand binding (Ki column, footnote a)", "setting": "M5", "result": "^a (<50% inhibition of radioligand binding at 10 μM)"}, {"measurement": "inhibition of radioligand binding (Ki column, footnote a)", "setting": "MOR", "result": "^a (<50% inhibition of radioligand binding at 10 μM)"}, {"measurement": "Ki", "setting": "NMDA", "result": 6.72, "unit": "µM"}, {"measurement": "inhibition of radioligand binding (Ki column, footnote a)", "setting": "PBR", "result": "^a (<50% inhibition of radioligand binding at 10 μM)"}, {"measurement": "inhibition of radioligand binding (Ki column, footnote a)", "setting": "SERT", "result": "^a (<50% inhibition of radioligand binding at 10 μM)"}, {"measurement": "Ki", "setting": "V1B", "result": "> 10", "unit": "µM"}, {"measurement": "Ki", "setting": "V2", "result": "> 10", "unit": "µM"}]}]}
